Assay [1] deals with Aorta. Description: Vasodilatory activity in Wistar rat thoracic aortic ring assessed as inhibition of phenylephrine-induced contraction at 10 uM treated after phenylephrine challenge. The format is functional. The gist of the method:
(§1)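 Thoracic aortic rings were taken from Wistar rats of either sex (300–400 g) and held in PSS at 37 °C under O2/CO2 (95:5), equilibrated ≥90 min. Rings were precontracted with 10^-6 M phenylephrine, then given cumulative additions of 10^-8 to 10^-5 M at 30 min intervals, one compound per ring. Relaxation was read as % of initial contraction. A sigmoidal fit gave pD2 and Emax, reported as mean ± SEM of 4 or 8 experiments.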

In assay [2] the test system is Aorta. In words: Vasodilatory activity in Wistar rat thoracic aortic ring assessed as inhibition of phenylephrine-induced contraction treated after phenylephrine challenge. The assay is classed as functional, tissue-based. Conditions: for IC50: Rattus norvegicus, Wistar, Aorta. In a few lines: as §1
The test system of assay [3] is Aorta. In words: Ratio of SK&F-93741 IC50 to compound IC50 for inhibition of phenylephrine-induced contraction in Wistar rat thoracic aortic ring. The assay is classed as functional.
The subject of assay [4] is Aorta. Description: Ratio of hydralazine IC50 to compound IC50 for inhibition of phenylephrine-induced contraction in Wistar rat thoracic aortic ring. The format is functional.

The Emax is the size of the effect at its maximum, as opposed to the concentration needed. One may read the IC50 as the concentration that gives 50% inhibition.

In the case of `CC1CC(=O)NN=C1c1ccc(OCC(=O)n2ccnc2)cc1` (stereo not drawn), the Emax at 10 µM in the assay on Aorta [1] was found to be 32%. Still for that read-out and setting: in the case of `O=C1CCC(c2ccc(OCC(=O)n3ccnc3)cc2)=NN1` it was 3.7%. On to `CC(=O)Nc1ccc(C2=NNC(=O)CC2C)cc1` (stereo not drawn), for which the Emax at 10 µM in the assay with Aorta [1] was 61.1%. Besides, in the assay on Aorta [2], the pD2 was 7. Regarding `O=C1CCC(c2ccc(OCC(=O)N3CCCC3)cc2)=NN1`, in the assay with Aorta [1], the Emax at 10 µM was found to be 52.2%. Moreover, in the assay on Aorta [2], the pD2 is given as 5.9 and the IC50 came to 1020 nM. For `CN1CCN(C(=O)COc2ccc(C3=NNC(=O)CC3)cc2)CC1`, in the assay with Aorta [1], the maximal effect (Emax) at 10 µM is 23.9%. For `CC1CC(=O)NN=C1c1ccc(OCC(=O)N2CCCCC2)cc1` (stereo not drawn), the Emax at 10 µM with Aorta [1] amounted to 29.8%.

With `NNc1nncc2ccccc12` [HYDRALAZINE], the Emax at 10 µM in the assay on Aorta [1] is 55%. The pD2 in the assay on Aorta [2] is on record as 6.6. Take `O=C(COc1ccc(C2=NN(c3ccccc3)C(=O)CC2)cc1)N1CCCCC1`: the Emax at 10 µM with Aorta [1] is 16.2%. Regarding `O=C(COc1ccc(C2=NN(c3ccc(F)cc3)C(=O)CC2)cc1)N1CCCC1`, the Emax at 10 µM in the assay on Aorta [1] was 61.8%. In the assay on Aorta [2], the pD2 is 7.2 and the IC50 came out at 51 nM. Also, in the assay on Aorta [3], the Ratio IC50 was 1.7. The Ratio IC50 with Aorta [4] was 4.5. As to `O=C1CCC(c2ccc(OCC(=O)N3CCCCC3)cc2)=NN1`, the Emax at 10 µM in the assay on Aorta [1] was 61.6%. Further, in the assay with Aorta [2], the pD2 amounted to 5.9 and the IC50 is 910 nM. For the compound `CC1CC(=O)NN=C1c1ccc(OCC(=O)N2CCOCC2)cc1` (stereo not drawn), in the assay with Aorta [1], the Emax at 10 µM came to 17.6%. As for `O=C1CCC(c2ccc(OCC(=O)N3CCOCC3)cc2)=NN1`, in the assay with Aorta [1], the Emax at 10 µM was found to be 41.8%. As to `CC1CC(=O)NN=C1c1ccc(OCC(=O)N2CCCC2)cc1` (stereo not drawn), the Emax at 10 µM with Aorta [1] came out at 21.7%.

Values taken from ChEMBL document CHEMBL1153783, “Synthesis and vasodilatory activity of some amide derivatives of 6-(4-carboxymethyloxyphenyl)-4,5-dihydro-3(2H)-pyridazinone” (Eur J Med Chem, 2009).
